This is an account of results in ChEMBL document CHEMBL1122318, “Aporphines. 50. Kinetics of solvolysis of N-(2-chloroethyl)norapomorphine, an irreversible dopamine receptor antagonist” (J Med Chem, 1983).

Each structure is given as a SMILES string. Values joined by “and” are separate entries in the source; they are usually repeats but may differ in a detail not shown here. Identical values can stand only once.

Holding throughout (format): ADME
A short description of data set [1]: Apparent rate of cyclization (kobsd) value at pH 5.40(in 0.1 M acetate). As to conditions: pH 5.4. Summed up:
(§1)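 Buffers were 0.1 M sodium acetate titrated with 0.1 M acetic acid below pH 6.0, and NaH2PO4–Na2HPO4 (100 mM) at pH 6.0–8.0. Remaining NCA was quantified from peak heights against a 100–900 ng standard curve. First-order kobsd came from log[NCA] versus time over at least two half-lives.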

Data set [2] is described as follows: Apparent rate of cyclization (kobsd) value at pH 5.60(in 0.1 M acetate). Conditions: pH 5.6. Summed up:
as §1

Data set [3] can be described thus: Apparent rate of cyclization (kobsd) value at pH 5.80(in 0.1 M acetate). As to conditions: pH 5.8. Summed up: as §1
Data set [4] can be described thus: Apparent rate of cyclization (kobsd) value at pH 6.00(in 0.1 M phosphate). Summed up: as §1
A short description of data set [5]: Apparent rate of cyclization (kobsd) value at pH 6.25(in 0.1 M phosphate). Summed up: as §1
Data set [6] is described as follows: Apparent rate of cyclization (kobsd) value at pH 6.50(in 0.1 M phosphate). Conditions: pH 6.5. Put shortly:
as §1

A short description of data set [7]: Apparent rate of cyclization (kobsd) value at pH 6.75(in 0.1 M phosphate). Put shortly:
as §1

A short description of data set [8]: Apparent rate of cyclization (kobsd) value at pH 7.00(in 0.1 M […]).
Data set [9] is described as follows: Apparent rate of cyclization (kobsd) value at pH 8.00(in 0.1 M […]).
Data set [10] in a line: Half-life period at pH 5.60(in 0.1 M acetate). Conditions: 0.1 M acetate buffer, pH 5.6. Summed up: as §1
Data set [11] in a line: Half-life period at pH 5.80(in 0.1 M acetate). Conditions: 0.1 M acetate buffer, pH 5.8. Summed up:
as §1

Data set [12] is described as follows: Half-life period at pH 6.00(in 0.1 M […]). Conditions: 0.1 M acetate buffer.
The nature of data set [13]: Half-life period at pH 6.25(in 0.1 M […]). Conditions: 0.1 M […] buffer.
Data set [14] in a line: Half-life period at pH 6.75(in 0.1 M […]). Conditions: 0.1 M […] buffer.
Data set [15] can be described thus: Half-life period at pH 7.00(in 0.1 M […]).
Data set [16] in a line: Half-life period at pH 7.50(in 0.1 M […]). Conditions: 0.1 M […] buffer, pH 7.5.
Data set [17] can be described thus: Half-life period at pH 8.00(in 0.1 M […]). As to conditions: 0.1 M […] buffer.
Data set [18] in a line: Half-life period at pH 5.40(in 0.1 M acetate). Conditions: 0.1 M acetate buffer, pH 5.4. Summed up:
as §1

Data set [19] is described as follows: Half-life period at pH 6.50(in 0.1 M […]). Conditions: 0.1 M […] buffer, pH 6.5.

`Oc1ccc2c(c1O)-c1cccc3c1[C@@H](C2)N(CCCl)CC3`: the k obs in data set [1] amounted to 36 min⁻¹; in data set [2], 49 min⁻¹; in [3] it was 65 min⁻¹; in data set [4] it was 97 min⁻¹; in data set [5], 152 min⁻¹; in data set [6], 175 min⁻¹. Also, the k obs in data set [7] was 212 min⁻¹; in data set [8], 243 min⁻¹ and 252 min⁻¹; in data set [9], 308 min⁻¹. Also, the half-life in data set [10] came to 141 min; in [11] it was 107 min; in [12], 71 min; in data set [13], 45 min; in data set [14] it was 33 min; in data set [15] (0.1 M acetate buffer), 29 min. Moreover, the half-life in data set [16] worked out at 24 min; in [17] it was 22 min; in [18], 192 min; in data set [19], 39 min. The compound also registered a T1/2 in data set [15] of 28 min.
